An excerpt weighted towards active compounds, which were near 0.4% of everything screened.
TbMetRS inhib: T. brucei MetRS inhibitors, primary screen, biochemical, luminescence | AID 624268, 2012 | purified T. brucei MetRS, ATP depletion, Kinase-Glo luminescence | methionyl-tRNA synthetase (Trypanosoma brucei brucei) | inhibition, % at 11.9 µM | 360,000 compounds, 0.4% hits;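 active = inhibition above a per-plate cutoff of the control wells' mean inhibition plus 3 SD, cut at about 5.5% in these data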;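 note: 0% = DMSO wells median and 100% = median of wells with control inhibitor compound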
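Material – parasite MetRS enzyme · Medium – HEPES-MgCl2-KCl buffer plus DTT, spermine, BSA, pyrophosphatase · Reagent – ATP, methionine and E. coli bulk tRNA substrates · Times – 15 min enzyme-compound preincubation, 2 h reaction, 10 min detection, 25 °C · Measured by – luminescence of leftover ATP · Evaluation – percent inhibition relative to median high and low control wells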
ERp5 inh: inhibitors of ERp5-driven insulin aggregation, primary screen, biochemical, turbidity, absorbance 650 nm, single point. Protein disulfide-isomerase A6 (Homo sapiens), Q15084. 90 min. inhibition, % at 9.99 µM. 350,000 compounds, 0.05% hits. AID 651711, 2012;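 active = mean replicate inhibition above about 25%, with every replicate also reaching it, limit read from the data, passing the limit was not always enough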
Target sequence (Q15084 whole entry, looked up): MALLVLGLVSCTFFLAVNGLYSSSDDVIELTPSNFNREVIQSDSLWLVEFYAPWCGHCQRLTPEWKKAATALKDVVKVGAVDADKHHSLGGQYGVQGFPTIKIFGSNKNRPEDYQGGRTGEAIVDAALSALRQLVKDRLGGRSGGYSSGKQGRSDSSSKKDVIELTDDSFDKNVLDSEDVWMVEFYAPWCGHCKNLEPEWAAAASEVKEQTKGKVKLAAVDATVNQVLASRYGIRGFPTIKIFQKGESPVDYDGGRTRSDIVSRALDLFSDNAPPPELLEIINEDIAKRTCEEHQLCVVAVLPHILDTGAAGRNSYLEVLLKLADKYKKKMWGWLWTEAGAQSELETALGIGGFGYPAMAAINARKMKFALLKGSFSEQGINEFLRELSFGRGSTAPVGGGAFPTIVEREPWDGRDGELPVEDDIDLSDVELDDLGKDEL
PDI turbidity: inhibitors of human PDI, primary screen, biochemical, turbidity, single point, plate reader; PDI insulin aggregation turbidity, A650, 90 min; inhibition, % at 10 µM; 350,000 compounds, 0.052% hits; AID 588391, 2011;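 active = mean inhibition across replicates of 30% or more, whatever share of single replicates reach that level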
TbMetRS confirm: T. brucei MetRS inhibitors, confirmation, biochemical, luminescence; shares compounds with TbMetRS inhib; T. brucei MetRS enzyme, luminescence (ATP depletion); inhibition, % at 11.9 µM; 1,400 compounds, 93% hits; in the data active = inhibition above about 7%
Jurkat tox: Jurkat T cell cytotoxicity, cytotoxicity control for T. brucei MetRS inhibitor project, luminescence, high throughput. shares compounds with TbMetRS inhib. Jurkat cells viability, ATP luminescence. inhibition, % at 8.3 µM. 1,400 compounds, 12% hits; in the data active = inhibition above about 15%;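 note: 0% = vehicle and 100% = reference inhibitor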
Tb MetRS inh FP: T. brucei MetRS inhibitors, orthogonal assay for T. brucei MetRS inhibitor project, biochemical, fluorescence polarization | shares compounds with TbMetRS inhib | purified T. brucei MetRS | inhibition, % at 11.9 µM | 1,400 compounds, 44% hits; in the data active = inhibition above about 17%;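 note: 0% = vehicle wells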
Numbers without * were called inactive; . = not tested or not shown; ! = repeats disagree.

SMILES	TbMetRS inhib	ERp5 inh	PDI turbidity	others
O=C(C[C@H]1C[C@H]2c3cc(NC(=O)Nc4ccccc4F)ccc3O[C@H]2[C@@H](CO)O1)NCC(F)(F)F	.	-6.2	.
COc1ccc(S(=O)(=O)N(C)C[C@H]2Oc3ccc(NS(=O)(=O)c4cn(C)cn4)cc3CC(=O)N([C@H](C)CO)C[C@H]2C)cc1	.	-4.0	.
O=C(NCc1nc2ccccc2[nH]1)C1=C[C@H](c2ccc(Br)cc2)C[C@H](OCCCCO)O1	.	-6.2	.
Cc1noc(NS(=O)(=O)c2ccc(NC(=O)COc3ccc(Cl)cc3Cl)cc2)c1C	4.1	.	3.2
COc1ccc(S(=O)(=O)Nc2ccc3c(c2)C(=O)N([C@H](C)CO)C[C@@H](C)[C@@H](CN(C)S(C)(=O)=O)OCCCC[C@H](C)O3)cc1	.	-0.8	.
COCC(=O)N1CC(=O)N2[C@@H](CO)[C@@H](c3ccc(-c4cccnc4)cc3)[C@@H]2C1	.	10.0	.
COCC#Cc1cnc2c(c1)C(=O)N([C@H](C)CO)C[C@@H](C)[C@H](CN(C)C(=O)C1CCC1)O2	.	14.7	.
Cc1noc(NS(=O)(=O)c2ccc(NC(=O)CCCOc3ccc(Cl)cc3Cl)cc2)c1C	7.6*	3.9	5.7	TbMetRS confirm=13.6*;Jurkat tox=3.4;Tb MetRS inh FP=13.3
Cc1ccc(S(=O)(=O)N[C@H]2CC[C@@H](CCNC(=O)c3ccc4c(c3)OCO4)O[C@H]2CO)cc1	.	-0.9	.
CCc1cccc(NC(=O)Cn2cc(C=O)c3ccccc32)c1	9.0*	2.9	3.8	TbMetRS confirm=18.8*;Jurkat tox=14.3;Tb MetRS inh FP=11.8
CCN(CC)C(=O)CSc1nc(N)c(C#N)c(-c2cccs2)c1C#N	-0.1	.	-2.2
COc1cccc(NC(=O)Cn2cc(C=O)c3ccccc32)c1	3.5	1.8	-0.9
Cc1ccc(S(=O)(=O)N(C)C[C@@H]2Oc3c(NC(=O)Nc4ccc5c(c4)OCO5)cccc3C(=O)N([C@@H](C)CO)C[C@@H]2C)cc1	.	-3.8	.
C#Cc1ccc([C@@H]2C=C(C(=O)Nc3ccccc3)O[C@H](OCc3ccc(CO)cc3)C2)cc1	.	-4.4	.
C[C@H]1CCCCO[C@@H](CN(C)C(=O)Nc2ccc3c(c2)OCO3)[C@@H](C)CN([C@@H](C)CO)C(=O)c2cc(NS(=O)(=O)c3cccs3)ccc2O1	.	-5.5	.
C[C@H]1CCCCO[C@H](CN(C)C(=O)CCC(F)(F)F)[C@@H](C)CN([C@@H](C)CO)C(=O)c2cc(NS(=O)(=O)c3ccc(Cl)cc3)ccc2O1	.	8.9	.
O=C(Nc1cccnc1)c1ccc(COc2ccccc2Cl)o1	-0.4	.	-5.8
COc1cc(C2C(C#N)=C(N)Oc3cc(C)n(CC4CCCO4)c(=O)c32)cc2c1OCO2 (configuration not stated)	78.2*	.	-4.4	TbMetRS confirm=4.3;Jurkat tox=0.7;Tb MetRS inh FP=1.2
C[C@@H]1CN([C@H](C)CO)C(=O)c2cccc(NS(=O)(=O)c3ccc(Cl)cc3)c2O[C@@H]1CN(C)Cc1ccc(C(F)(F)F)cc1	.	28.1*	.
Cc1[nH]c(C)c(S(=O)(=O)Nc2ccc(F)cc2Cl)c1C(=O)N1CCCC1	3.3	-6.6	10.3
COC(=O)C[C@@H]1CC[C@@H]2[C@H](COc3ccc(NS(=O)(=O)c4ccc(F)cc4)cc3C(=O)N2C)O1	.	3.2	.
O=C(Cc1nc2ccccc2[nH]1)c1ccc(Br)cc1	10.8*	2.4	-1.6	TbMetRS confirm=2.3;Jurkat tox=9.5;Tb MetRS inh FP=5.8
N#Cc1ccccc1CSCCNC(=O)Cc1c(F)cccc1Cl	-0.2	9.2	3.6
O=C(OCc1nnc(-c2ccc(Cl)cc2)o1)c1ccc(O)cc1	-1.3	-6.5	6.0
O=C(Cc1ccc(Br)cc1)N/N=C/c1ccc(-c2cccc(C(=O)O)c2)o1	6.9*	3.3	-1.1	TbMetRS confirm=16.1*;Jurkat tox=-0.4;Tb MetRS inh FP=4.9
COc1ccccc1CN=C1Nc2ccccc2CS1	12.7*	-14.6	-1.0	TbMetRS confirm=31.8*;Jurkat tox=-3.5;Tb MetRS inh FP=11.1
Cc1nc(SCC(=O)NCc2ccccc2)c2c(=O)n(C)c(=O)n(C)c2n1	5.6*	-3.6	.	TbMetRS confirm=2.0;Jurkat tox=6.5;Tb MetRS inh FP=-0.7
O=C(Nc1nc2c(Cl)cccc2s1)c1ccc(Br)o1	6.8*	.	-3.0	TbMetRS confirm=4.4;Jurkat tox=-4.9;Tb MetRS inh FP=3.8
